In ChEMBL document CHEMBL1123506, “Unsaturated heterocyclic amines as potent time-dependent inhibitors of dopamine beta-hydroxylase” (J Med Chem, 1986):

Key:
[1] = biological target: T1, Dopamine beta-hydroxylase (Bos taurus) (UniProt P15101); test: Compound was determined for the kinetic constant against Dopamine beta hydroxylase purified from beef adrenals, catalytic constant (kcat)
T1 sequence (whole entry): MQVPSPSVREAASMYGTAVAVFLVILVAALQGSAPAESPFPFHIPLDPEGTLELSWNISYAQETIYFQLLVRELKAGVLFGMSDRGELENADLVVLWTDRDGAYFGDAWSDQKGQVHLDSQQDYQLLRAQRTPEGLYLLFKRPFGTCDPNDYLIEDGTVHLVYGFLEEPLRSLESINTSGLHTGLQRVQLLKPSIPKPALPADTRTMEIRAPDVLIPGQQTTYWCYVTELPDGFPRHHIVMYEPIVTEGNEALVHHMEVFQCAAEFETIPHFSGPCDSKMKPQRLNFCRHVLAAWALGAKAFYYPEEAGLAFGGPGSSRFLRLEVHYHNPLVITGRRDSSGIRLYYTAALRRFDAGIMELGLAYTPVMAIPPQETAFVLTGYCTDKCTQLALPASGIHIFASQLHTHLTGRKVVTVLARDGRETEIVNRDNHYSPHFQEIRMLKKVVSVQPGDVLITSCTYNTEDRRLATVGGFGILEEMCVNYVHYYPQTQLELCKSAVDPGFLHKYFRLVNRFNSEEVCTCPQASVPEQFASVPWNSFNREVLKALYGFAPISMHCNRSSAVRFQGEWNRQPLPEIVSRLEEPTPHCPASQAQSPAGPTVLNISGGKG
Outline: (§1)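 Bovine adrenal DBH, purified to homogeneity. Aliquots withdrawn at timed intervals and diluted into assay medium with 1 mM tyramine. Residual activity measured as octopamine formed, by reverse-phase HPLC with fluorescence detection. KI and kcat from Kitz–Wilson plot of t1/2 versus 1/I; kcat/KI calculated.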

[2] = The ratio of Kinetic constant K cat / Ki of Dopamine Beta-hydroxylase inhibitor.; outline: as §1
[3] = tested on: Rattus norvegicus; test: Compound was evaluated for the antihypertensive activity against DBH in conscious spontaneously hypertensive rats at the 100 doses (mg/Kg ip). (MBP= mean arterial blood pressure)
[4] = biological target: T2, Dopamine beta-hydroxylase (Bos taurus, UniProt P15101); test: Compound was determined for the kinetic constant against Dopamine beta hydroxylase purified from beef adrenals, inhibitory constant (Ki); outline: as §1
T2 sequence (P15101 whole entry): T1 sequence (whole entry)

[5] = tested on: Rattus norvegicus; test: Compound was evaluated for the antihypertensive activity against DBH in conscious spontaneously hypertensive rats at the 30 doses (mg/Kg ip) after >1h. (MBP= mean arterial blood pressure); assay type: functional, Artery
Outline: (§2)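 Conscious spontaneously hypertensive rats dosed intraperitoneally at 10, 30 or 100 mg/kg, n = 4–6 per group. Read-out is maximal change in mean arterial blood pressure (mmHg, mean ± SD), with duration of response in hours.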

[6] = tested on: Rattus norvegicus; test: Compound was evaluated for the antihypertensive activity against DBH in conscious spontaneously hypertensive rats at the 30 doses (mg/Kg ip) after 9 hr (MBP= mean arterial blood pressure); assay type: functional, Artery
Outline: (§3)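 Conscious spontaneously hypertensive rats received a single intraperitoneal dose; the paper's dose levels were 10, 30 and 100 mg/kg. Mean arterial blood pressure was monitored. Values are the maximal change in mmHg and the duration of the response in h. Groups were n = 4–6, reported as mean ± SD.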

[7] = tested on: Rattus norvegicus; test: Compound was evaluated for the antihypertensive activity against DBH in conscious spontaneously hypertensive rats at the 100 doses (mg/Kg ip) after 2 hr.; assay type: functional; outline: as §2
[8] = tested on: Rattus norvegicus; test: Compound was evaluated for the antihypertensive activity against DBH in conscious spontaneously hypertensive rats at the 30 doses (mg/Kg ip) after 1h.; assay type: functional; outline: as §2
[9] = tested on: Rattus norvegicus; test: Compound was evaluated for the antihypertensive activity against DBH in conscious spontaneously hypertensive rats at the 30 doses (mg/Kg i.p.) after 3hr.; assay type: functional; outline: as §3
[10] = tested on: Rattus norvegicus; test: Compound was evaluated for the antihypertensive activity against DBH in conscious spontaneously hypertensive rats at the 10 doses (mg/Kg ip) after 1h.; assay type: functional; outline: as §2
[11] = tested on: Rattus norvegicus; test: Compound was evaluated for the antihypertensive activity against DBH in conscious spontaneously hypertensive rats at the 30 doses (mg/Kg ip) after 43h.; assay type: functional; outline: as §2
[12] = tested on: Rattus norvegicus; test: Compound was evaluated for the antihypertensive activity against DBH in conscious spontaneously hypertensive rats at the 100 doses (mg/Kg ip) after 70h.; assay type: functional; outline: as §2
[13] = tested on: Rattus norvegicus; test: Compound was evaluated for the antihypertensive activity against DBH in conscious spontaneously hypertensive rats at the 30 doses (mg/Kg ip) after 6h.; assay type: functional; outline: as §2
[14] = tested on: Rattus norvegicus; test: Compound was evaluated for the antihypertensive activity against DBH in conscious spontaneously hypertensive rats at the 100 doses (mg/Kg ip) after 3h.; assay type: functional; outline: as §2
[15] = tested on: Rattus norvegicus; test: Compound was evaluated for the antihypertensive activity against DBH in conscious spontaneously hypertensive rats at the 100 doses (mg/Kg ip) after 79h.; assay type: functional; outline: as §2
[16] = tested on: Rattus norvegicus; test: Compound was evaluated for the antihypertensive activity against DBH in conscious spontaneously hypertensive rats at the 30 doses (mg/Kg ip) after 30h.; assay type: functional; outline: as §2

Structure (SMILES): C=C(CNC)c1cccs1
- k cat [1]: 0.00163 s⁻¹
- k cat/Ki [2]: 0.733 M⁻¹ s⁻¹
- Max MBP [3]: -16 mmHg
- Ki [4]: 2150 µM
- Max MBP [5]: -23 mmHg

Structure (SMILES): C=C(c1cccs1)C(C)N (stereo unspecified)
- k cat [1]: 0.000967 s⁻¹
- k cat/Ki [2]: 2.68 M⁻¹ s⁻¹
- Max MBP [6]: -16 mmHg
- Ki [4]: 360 µM

Structure (SMILES): C=C(CN)c1ccccc1
- k cat [1]: 0.04 -1/min
- k cat/Ki [2]: 0.05 M⁻¹ s⁻¹
- Ki [4]: 13000 µM

Structure (SMILES): C=C(CN)c1ccsc1
- Max MBP [7]: -54 mmHg
- k cat [1]: 0.147 -1/min
- k cat/Ki [2]: 4.28 M⁻¹ s⁻¹
- Max MBP [8]: -18 mmHg
- Ki [4]: 570 µM

Structure (SMILES): CC#Cc1ccccc1
- k cat [1]: 0.06 -1/min
- k cat/Ki [2]: 0.1 M⁻¹ s⁻¹
- Ki [4]: 20000 µM

Structure (SMILES): NCC#Cc1ccccc1
- Max MBP [9]: -13 mmHg
- k cat [1]: 0.07 -1/min
- k cat/Ki [2]: 55.5 M⁻¹ s⁻¹
- Ki [4]: 21 µM

Structure (SMILES): C=C(CN)c1cccs1
- Max MBP [10]: -19 mmHg
- Max MBP [11]: -36 mmHg
- k cat [1]: 0.124 -1/min
- k cat/Ki [2]: 59 M⁻¹ s⁻¹
- Max MBP [12]: -34 mmHg
- Ki [4]: 35 µM

Structure (SMILES): C=C(CN)c1ccoc1
- Max MBP [13]: -20 mmHg
- k cat [1]: 0.077 -1/min
- k cat/Ki [2]: 5.57 M⁻¹ s⁻¹
- Max MBP [14]: -21 mmHg
- Ki [4]: 230 µM

Structure (SMILES): C=C(CN)c1ccco1
- Max MBP [10]: -10 mmHg
- k cat [1]: 0.13 -1/min
- k cat/Ki [2]: 5.28 M⁻¹ s⁻¹
- Max MBP [15]: -69 mmHg
- Ki [4]: 410 µM
- Max MBP [16]: -26 mmHg
